# Reference: ChEMBL document CHEMBL1156448, “Identification of an efficacy switch region in the ghrelin receptor responsible for interchange between agonism and inverse agonism” (J Biol Chem, 2007)
# Assays:
# [1] = target: T1, Growth hormone secretagogue receptor type 1 (Homo sapiens, UniProt Q92847); test: Displacement of [35S]MK677 from human ghrelin receptor expressed in african green monkey COS7 cells; format: cell-based, COS-7
# Target sequence in this assay (Q92847 whole entry): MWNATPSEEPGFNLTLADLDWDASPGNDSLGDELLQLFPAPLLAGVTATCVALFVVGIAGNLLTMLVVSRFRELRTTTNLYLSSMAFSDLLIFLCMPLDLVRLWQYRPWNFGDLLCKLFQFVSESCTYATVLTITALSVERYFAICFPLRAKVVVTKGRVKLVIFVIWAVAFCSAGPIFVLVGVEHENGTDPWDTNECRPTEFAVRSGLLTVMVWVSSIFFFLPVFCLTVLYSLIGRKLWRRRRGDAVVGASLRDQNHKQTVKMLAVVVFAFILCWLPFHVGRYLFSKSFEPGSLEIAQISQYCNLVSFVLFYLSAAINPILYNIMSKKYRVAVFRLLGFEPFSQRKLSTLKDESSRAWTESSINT
# [2] = target: T1, Growth hormone secretagogue receptor type 1; test: Inverse agonist activity at human ghrelin receptor expressed in african green monkey COS7 cells assessed as constitutively stimulated inositol phosphate accumulation; format: functional, cell-based, COS-7
# Target sequence in this assay (Q92847 whole entry): as above
# [3] = target: Growth hormone secretagogue receptor type 1 (Homo sapiens, UniProt Q92847, D99K); test: Agonist activity at human ghrelin receptor Asp2:20Lys(Asp99) mutant expressed in african green monkey COS7 cells assessed as inhibition of inositol phosphate accumulation; format: functional, cell-based, COS-7
# Chain of Growth hormone secretagogue receptor type 1 (Homo sapiens, UniProt Q92847, D99K) (Q92847 whole entry D99K): as the sequence (Q92847 whole entry) above, with D99K counted along it
# How it was run: (§1)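 COS-7 cells transiently transfected (calcium phosphate with chloroquine; receptor cDNA 20 μg/75 cm2, the amount giving maximal basal signaling), labelled one day later for 24 h with 5 μCi myo-[3H]inositol. Preincubated in HEPES buffer pH 7.4 with 10 mm LiCl, 30 min at 37 °C, then exposed to various peptide concentrations, 45 min at 37 °C. Inositol phosphates recovered on anion-exchange resin; duplicates; EC50 by nonlinear regression.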
# [4] = target: T1, Growth hormone secretagogue receptor type 1; test: Agonist activity at human ghrelin receptor Asp2:20Asn(Asp99) mutant expressed in african green monkey COS7 cells assessed as inhibition of inositol phosphate accumulation; format: functional, cell-based; settings: cos-7; how it was run: as §1
# Target sequence in this assay (Q92847 whole entry, looked up): as the sequence (Q92847 whole entry) above
# [5] = target: T1, Growth hormone secretagogue receptor type 1; test: Inverse agonist activity at human wild type ghrelin receptor expressed in african green monkey COS7 cells assessed as inhibition of constitutively stimulated inositol phosphate accumulation; format: functional, cell-based, COS-7; how it was run: as §1
# Target sequence in this assay (Q92847 whole entry): as above
# [6] = target: Growth hormone secretagogue receptor type 1 (Homo sapiens, UniProt Q92847, Q120A); test: Inverse agonist activity at human ghrelin receptor Gln3:05Ala(Gln120) mutant expressed in african green monkey COS7 cells assessed as inhibition of constitutively stimulated inositol phosphate accumulation; format: functional, cell-based, COS-7; how it was run: as §1
# Chain of Growth hormone secretagogue receptor type 1 (Homo sapiens, UniProt Q92847, Q120A) (Q92847 whole entry Q120A): as the sequence (Q92847 whole entry) above, with Q120A counted along it
# [7] = target: Growth hormone secretagogue receptor type 1 (Homo sapiens, UniProt Q92847, S123A); test: Inverse agonist activity at human ghrelin receptor Ser3:08Ala(Ser123) mutant expressed in african green monkey COS7 cells assessed as inhibition of constitutively stimulated inositol phosphate accumulation; format: functional, cell-based, COS-7; how it was run: as §1
# Chain of Growth hormone secretagogue receptor type 1 (Homo sapiens, UniProt Q92847, S123A) (Q92847 whole entry S123A): as the sequence (Q92847 whole entry) above, with S123A counted along it
# [8] = target: Growth hormone secretagogue receptor type 1 (Homo sapiens, UniProt Q92847, E124Q); test: Inverse agonist activity at human ghrelin receptor Glu3:09Gln(Glu124) mutant expressed in african green monkey COS7 cells assessed as inhibition of constitutively stimulated inositol phosphate accumulation; format: functional, cell-based, COS-7; how it was run: as §1
# Chain of Growth hormone secretagogue receptor type 1 (Homo sapiens, UniProt Q92847, E124Q) (Q92847 whole entry E124Q): as the sequence (Q92847 whole entry) above, with E124Q counted along it
# [9] = target: Growth hormone secretagogue receptor type 1 (Homo sapiens, UniProt Q92847, S174A); test: Inverse agonist activity at human ghrelin receptor Ser4:16Ala(Ser174) mutant expressed in african green monkey COS7 cells assessed as inhibition of constitutively stimulated inositol phosphate accumulation; format: functional, cell-based, COS-7; how it was run: as §1
# Chain of Growth hormone secretagogue receptor type 1 (Homo sapiens, UniProt Q92847, S174A) (Q92847 whole entry S174A): as the sequence (Q92847 whole entry) above, with S174A counted along it
# [10] = target: Growth hormone secretagogue receptor type 1 (Homo sapiens, UniProt Q92847, M213A); test: Inverse agonist activity at human ghrelin receptor Met5:05Ala(Met213) mutant expressed in african green monkey COS7 cells assessed as inhibition of constitutively stimulated inositol phosphate accumulation; format: functional, cell-based, COS-7; how it was run: as §1
# Chain of Growth hormone secretagogue receptor type 1 (Homo sapiens, UniProt Q92847, M213A) (Q92847 whole entry M213A): as the sequence (Q92847 whole entry) above, with M213A counted along it
# [11] = target: Growth hormone secretagogue receptor type 1 (Homo sapiens, UniProt Q92847, V216A); test: Inverse agonist activity at human ghrelin receptor Val5:08Ala(Val216) mutant expressed in african green monkey COS7 cells assessed as inhibition of constitutively stimulated inositol phosphate accumulation; format: functional, cell-based, COS-7; how it was run: as §1
# Chain of Growth hormone secretagogue receptor type 1 (Homo sapiens, UniProt Q92847, V216A) (Q92847 whole entry V216A): as the sequence (Q92847 whole entry) above, with V216A counted along it
# [12] = target: Growth hormone secretagogue receptor type 1 (Homo sapiens, UniProt Q92847, S217A); test: Inverse agonist activity at human ghrelin receptor Ser5:09Ala(Ser217) mutant expressed in african green monkey COS7 cells assessed as inhibition of constitutively stimulated inositol phosphate accumulation; format: functional, cell-based, COS-7; how it was run: as §1
# Chain of Growth hormone secretagogue receptor type 1 (Homo sapiens, UniProt Q92847, S217A) (Q92847 whole entry S217A): as the sequence (Q92847 whole entry) above, with S217A counted along it
# [13] = target: Growth hormone secretagogue receptor type 1 (Homo sapiens, UniProt Q92847, F220A); test: Inverse agonist activity at human ghrelin receptor Phe5:12Ala(Phe220) mutant expressed in african green monkey COS7 cells assessed as inhibition of constitutively stimulated inositol phosphate accumulation; format: functional, cell-based, COS-7; how it was run: as §1
# Chain of Growth hormone secretagogue receptor type 1 (Homo sapiens, UniProt Q92847, F220A) (Q92847 whole entry F220A): as the sequence (Q92847 whole entry) above, with F220A counted along it
# [14] = target: Growth hormone secretagogue receptor type 1 (Homo sapiens, UniProt Q92847, R283Q); test: Inverse agonist activity at human ghrelin receptor Arg6:20Gln(Arg283) mutant expressed in african green monkey COS7 cells assessed as inhibition of constitutively stimulated inositol phosphate accumulation; format: functional, cell-based, COS-7; how it was run: as §1
# Chain of Growth hormone secretagogue receptor type 1 (Homo sapiens, UniProt Q92847, R283Q) (Q92847 whole entry R283Q): as the sequence (Q92847 whole entry) above, with R283Q counted along it
# [15] = target: Growth hormone secretagogue receptor type 1 (Homo sapiens, UniProt Q92847, N305A); test: Inverse agonist activity at human ghrelin receptor Asn7:02Ala(Asn305) mutant expressed in african green monkey COS7 cells assessed as inhibition of constitutively stimulated inositol phosphate accumulation; format: functional, cell-based, COS-7; how it was run: as §1
# Chain of Growth hormone secretagogue receptor type 1 (Homo sapiens, UniProt Q92847, N305A) (Q92847 whole entry N305A): as the sequence (Q92847 whole entry) above, with N305A counted along it
# [16] = target: T1, Growth hormone secretagogue receptor type 1; test: Inverse agonist activity at human ghrelin receptor Phe7:06Leu(Phe306) mutant expressed in african green monkey COS7 cells assessed as inhibition of constitutively stimulated inositol phosphate accumulation; format: functional, cell-based; settings: cos-7; how it was run: as §1
# Target sequence in this assay (Q92847 whole entry, looked up): as the sequence (Q92847 whole entry) above
# [17] = target: Growth hormone secretagogue receptor type 1 (Homo sapiens, UniProt Q92847, F312A); test: Inverse agonist activity at human ghrelin receptor Phe7:09Ala(Phe312) mutant expressed in african green monkey COS7 cells assessed as inhibition of constitutively stimulated inositol phosphate accumulation; format: functional, cell-based, COS-7; how it was run: as §1
# Chain of Growth hormone secretagogue receptor type 1 (Homo sapiens, UniProt Q92847, F312A) (Q92847 whole entry F312A): as the sequence (Q92847 whole entry) above, with F312A counted along it
# [18] = target: Growth hormone secretagogue receptor type 1 (Homo sapiens, UniProt Q92847, F119S); test: Agonist activity at human ghrelin receptor Phe3:04Ser(phe119) mutant expressed in african green monkey COS7 cells assessed as stimulation of constitutively stimulated inositol phosphate accumulation
# Chain of Growth hormone secretagogue receptor type 1 (Homo sapiens, UniProt Q92847, F119S) (Q92847 whole entry F119S): as the sequence (Q92847 whole entry) above, with F119S counted along it
# [19] = target: Growth hormone secretagogue receptor type 1 (Homo sapiens, UniProt Q92847, I178A); test: Agonist activity at human ghrelin receptor Ile4:20Ala(Ile178) mutant expressed in african green monkey COS7 cells assessed as stimulation of constitutively stimulated inositol phosphate accumulation
# Chain of Growth hormone secretagogue receptor type 1 (Homo sapiens, UniProt Q92847, I178A) (Q92847 whole entry I178A): as the sequence (Q92847 whole entry) above, with I178A counted along it
smiles,measurement,setting,value
CC(C)C[C@H](NC(=O)[C@H](CC(C)C)NC(=O)[C@@H](Cc1c[nH]c2ccccc12)NC(=O)[C@H](Cc1ccccc1)NC(=O)[C@@H](Cc1c[nH]c2ccccc12)NC(=O)[C@@H](N)CCCN=C(N)N)C(N)=O,IC50,[1],12 nM
same,IC50,[2],21 nM
CC(C)C[C@H](NC(=O)[C@H](CC(C)C)NC(=O)[C@@H](Cc1c[nH]c2ccccc12)NC(=O)[C@H](Cc1ccccc1)NC(=O)[C@@H](Cc1c[nH]c2ccccc12)NC(=O)[C@@H](N)CC(=O)O)C(N)=O,IC50,[1],60 nM
same,IC50,[2],260 nM
CC(C)C[C@H](NC(=O)[C@H](CC(C)C)NC(=O)[C@@H](Cc1c[nH]c2ccccc12)NC(=O)[C@H](Cc1ccccc1)NC(=O)[C@@H](Cc1c[nH]c2ccccc12)NC(=O)[C@@H](N)CCCCN)C(N)=O,IC50,[3],> 1000 nM
same,IC50,[4],> 1000 nM
same,IC50,[5],32 nM
same,IC50,[1],13 nM
same,IC50,[2],36 nM
same,IC50,[6],> 1000 nM
same,IC50,[7],21 nM
same,IC50,[8],> 1000 nM
same,IC50,[9],2.6 nM
same,IC50,[10],29 nM
same,IC50,[11],27 nM
same,IC50,[12],83 nM
same,IC50,[13],19 nM
same,IC50,[14],> 1000 nM
same,IC50,[15],61 nM
same,IC50,[16],> 1000 nM
same,IC50,[17],> 1000 nM
same,EC50,[18],60 nM
same,EC50,[19],43 nM
